This note sets out measurements from ChEMBL document CHEMBL1147985, “Novel benzodifuran analogs as potent 5-HT2A receptor agonists with ocular hypotensive activity” (Bioorg Med Chem Lett, 2007).

The target in test [1] is T1, 5-hydroxytryptamine receptor 2A (Rattus norvegicus, UniProt P14842). As to the kind of experiment: Displacement of [125I]DOI from 5HT2A receptor in rat cerebral cortex. Type of test: tissue-based. The procedure, abridged:
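Competition binding against the agonist radioligand [125I]DOI at rat brain (cerebral cortex) 5-HT2A receptors. Values are means of at least three experiments.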

For test [2], the target named is 5-hydroxytryptamine receptor 2A (Rattus norvegicus) (UniProt P14842). The test is described as follows: (§1) Agonist activity at 5HT2A receptor in rat A7r5 cells assessed as intracellular calcium mobilization relative to 5HT. Type of test: functional, cell-based. The procedure, abridged: (§2)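 Native 5-HT2 receptors in rat vascular smooth muscle A7r5 cells; receptor-mediated intracellular Ca2+ mobilization read on FLIPR. Emax expressed relative to the 5-HT response. Values are means of at least three experiments.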

The target of test [3] is T1, 5-hydroxytryptamine receptor 2A. Described as §1. Type of test: functional, cell-based. In a few lines: as §2
Another test deals with Cynomolgus monkey. The test is described as follows: Reduction of intra ocular pressure in cynomolgus monkey at 300 ug. The format is functional, organism-based, Macaca fascicularis, Eye. The arrangement: Activity: scale not given: the % may be the effect or the level left.
For test [4], the target named is T2, 5-hydroxytryptamine receptor 2C (Rattus norvegicus, UniProt P08909).
T2 sequence (P08909 whole entry): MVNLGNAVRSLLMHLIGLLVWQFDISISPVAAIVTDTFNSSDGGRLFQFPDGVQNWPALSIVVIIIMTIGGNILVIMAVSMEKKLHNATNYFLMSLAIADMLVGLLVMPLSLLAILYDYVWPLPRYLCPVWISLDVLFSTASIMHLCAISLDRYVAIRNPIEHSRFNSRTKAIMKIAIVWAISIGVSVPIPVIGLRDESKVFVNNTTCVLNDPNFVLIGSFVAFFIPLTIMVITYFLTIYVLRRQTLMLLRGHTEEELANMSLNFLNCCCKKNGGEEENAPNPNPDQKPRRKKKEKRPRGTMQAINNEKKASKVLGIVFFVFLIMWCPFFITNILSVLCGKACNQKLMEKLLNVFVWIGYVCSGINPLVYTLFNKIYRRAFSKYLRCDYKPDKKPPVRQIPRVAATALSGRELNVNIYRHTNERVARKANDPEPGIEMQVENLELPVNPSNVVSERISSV
As to the kind of experiment: Agonist activity at 5HT2C receptor expressed in […] cells assessed as intracellular calcium mobilization relative to 5HT.

Test [5] deals with T3, 5-hydroxytryptamine receptor 2C (Rattus norvegicus) (UniProt P08909).
T3 sequence (whole entry): T2 sequence (P08909 whole entry)
As to the kind of experiment: Agonist activity at 5HT2C receptor expressed in […] cells assessed as intracellular calcium mobilization. Type of test: functional, cell-based. In a few lines: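 SR3T3 cells expressing recombinant rat 5-HT2C receptor; intracellular Ca2+ mobilization measured on FLIPR, as for the A7r5 assay. Emax taken relative to 5-HT. Values are means of at least three experiments.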

Test [6] deals with 5-hydroxytryptamine receptor 2A (Rattus norvegicus) (UniProt P14842). As to the kind of experiment: Agonist activity at 5HT2A receptor in rat A7r5 cells assessed as intracellular calcium mobilization. The format is functional, cell-based. In a few lines: as §2
The target in test [7] is 5-hydroxytryptamine receptor 2B (Rattus norvegicus, UniProt P30994). As to the kind of experiment: Agonist activity at 5HT2B receptor in rat stomach fundus assessed as […] relative to 5HT. Type of test: functional. In a few lines:
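Functional 5-HT2B response measured in isolated rat stomach fundus tissue, run by a contract lab. Emax given relative to 5-HT. Means of at least three experiments.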

Bounds are passed on as bounds.

T1 sequence (P14842 whole entry): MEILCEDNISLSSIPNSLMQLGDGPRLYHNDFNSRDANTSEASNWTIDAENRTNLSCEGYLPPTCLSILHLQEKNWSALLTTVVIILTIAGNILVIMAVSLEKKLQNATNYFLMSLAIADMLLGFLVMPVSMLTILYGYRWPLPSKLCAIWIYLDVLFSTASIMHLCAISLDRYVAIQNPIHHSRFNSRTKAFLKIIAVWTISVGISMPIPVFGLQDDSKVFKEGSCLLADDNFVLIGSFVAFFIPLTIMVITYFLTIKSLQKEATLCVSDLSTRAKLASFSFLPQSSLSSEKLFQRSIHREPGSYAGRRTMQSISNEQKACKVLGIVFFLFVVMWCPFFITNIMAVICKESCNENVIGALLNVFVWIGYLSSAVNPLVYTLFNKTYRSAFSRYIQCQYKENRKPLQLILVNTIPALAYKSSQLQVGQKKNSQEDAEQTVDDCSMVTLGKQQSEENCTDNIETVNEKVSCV
Sequence of 5-hydroxytryptamine receptor 2A (Rattus norvegicus) (P14842 whole entry): as above
Sequence of 5-hydroxytryptamine receptor 2B (P30994 whole entry): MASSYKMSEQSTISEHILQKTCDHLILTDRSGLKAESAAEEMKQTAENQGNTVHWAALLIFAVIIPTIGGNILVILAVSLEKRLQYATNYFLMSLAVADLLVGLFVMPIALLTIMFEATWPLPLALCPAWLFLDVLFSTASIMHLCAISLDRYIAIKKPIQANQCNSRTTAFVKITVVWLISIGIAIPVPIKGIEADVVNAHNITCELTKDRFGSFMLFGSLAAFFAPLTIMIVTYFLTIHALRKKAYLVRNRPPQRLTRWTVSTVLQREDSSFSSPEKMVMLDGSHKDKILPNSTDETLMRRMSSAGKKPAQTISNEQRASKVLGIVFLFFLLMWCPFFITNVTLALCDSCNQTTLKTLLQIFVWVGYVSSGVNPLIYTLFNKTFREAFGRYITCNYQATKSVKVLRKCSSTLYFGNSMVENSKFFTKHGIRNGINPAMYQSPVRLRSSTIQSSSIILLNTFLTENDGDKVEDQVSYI

Take `C[C@@H](N)Cc1c2c(c(CO)c3c1OCC3)OCC2`: the IC50 in test [1] was 1 nM. Moreover, the Emax in test [2] worked out at 43%. Further, the EC50 in test [3] came to 175 nM.
On to `COCc1c2c(c(C[C@@H](C)N)c3c1OCC3)OCC2`, for which the Activity in the test on Cynomolgus monkey turned out to be 36.8%. In test [1], this compound had an IC50 of 0.28 nM. Also, the values for the EC50 in test [4] and in test [3] were 12.6 nM and 12 nM, respectively. Further, the figures for the maximal effect (Emax) in test [5] and in test [6] were 99% and 54%, respectively.
On to `Cc1noc(Cc2c3c(c(C[C@@H](C)N)c4c2OCC4)OCC3)n1`, for which the IC50 in test [1] stood at 1.6 nM. The EC50 in test [4] was found to be 689 nM; in test [7], 130 nM; in test [3], 49.2 nM. The figures for the Emax in test [5] and in test [6] were 69% and 33%, respectively.
Compound `COCc1c2ccoc2c(C[C@@H](C)N)c2ccoc12` displayed an IC50 in test [1] of 0.11 nM. For the same compound, in test [2], the Emax worked out at 72%. In addition, the EC50 in test [3] is 3.6 nM.
In test [1], `CC(N)Cc1c2c(c(Br)c3c1OCC3)OCC2` (stereo not given) had an IC50 of 0.3 nM. Moreover, in test [2], the Emax stood at 47%. The EC50 in test [3] stood at 13 nM.
Compound `COC(=O)c1c2c(c(C[C@@H](C)N)c3c1OCC3)OCC2` came in with an IC50 in test [1] of 14 nM. In test [2], the Emax is 48%. In addition, the concentration for a half-maximal effect (EC50) in test [3] came out at 880 nM.
The like results for `C[C@@H](N)Cc1c2c(c(CCC(=O)O)c3c1OCC3)OCC2` were, in that order, 4700 nM, 15% and over 1000 nM.
For `C[C@@H](N)[C@@H](O)c1c2c(c(Br)c3c1OCC3)OCC2` (racemic) the same measures were 2.6 nM, 56% and 87.8 nM.
`Cc1noc(Cc2c3ccoc3c(C[C@@H](C)N)c3ccoc23)n1` displayed an Activity with Cynomolgus monkey of 27%. Moreover, the IC50 in test [1] worked out at 0.38 nM. Moreover, the results for the EC50 in test [4], in test [7] and in test [3] were 82 nM, 23 nM and 16.9 nM, respectively. Further, the Emax in test [5] turned out to be 95%; in test [6], 60%.
The compound `COC(=O)CCc1c2c(c(C[C@@H](C)N)c3c1OCC3)OCC2` gave an IC50 in test [1] of 0.86 nM. Besides, the Emax in test [2] came to 40%. For the same compound, in test [3], the EC50 came to 26 nM.
Consider `Cc1noc(CCc2c3c(c(C[C@@H](C)N)c4c2OCC4)OCC3)n1`, for which, in test [1], the IC50 worked out at 1 nM. For the same compound, the Emax in test [2] was 7%. Further, in test [3], the EC50 was over 10000 nM.
For the compound `COCCOCc1c2c(c(C[C@@H](C)N)c3c1OCC3)OCC2`, in test [1], the IC50 came out at 0.88 nM. Besides, the values for the EC50 in test [4], in test [7] and in test [3] were 8.6 nM, 5.8 nM and 71 nM, respectively. In addition, the Emax came out at 93% in test [5] and 50% in test [6].
On to `C[C@@H](N)Cc1c2ccoc2c(CO)c2ccoc12`, for which the IC50 in test [1] was 0.31 nM. The Emax in test [2] stood at 38%. Moreover, the EC50 in test [3] was found to be 33 nM.
In turn, `C[C@@H](N)[C@H](O)c1c2c(c(Br)c3c1OCC3)OCC2` gave an Activity in the test on Cynomolgus monkey of 24%. For the same compound, in test [1], the IC50 stood at 0.7 nM. In addition, the EC50 in test [4] was found to be 39 nM; in test [7], 6.2 nM; in test [3], 32.7 nM. Besides, the Emax amounted to 100% in test [5] and 96% in test [6].
Regarding `Cc1noc(-c2c3c(c(C[C@@H](C)N)c4c2OCC4)OCC3)n1`, the IC50 in test [1] was found to be 910 nM. For the same compound, the Emax in test [2] worked out at 27%. The EC50 in test [3] turned out to be 8190 nM.
As for `C[C@@H](N)Cc1c2c(c(CC(=O)O)c3c1OCC3)OCC2`, the IC50 in test [1] amounted to 104 nM. Moreover, the Emax in test [2] was 45%. Moreover, the EC50 in test [3] came out at 4970 nM.
Consider `COc1cc(C[C@@H](C)N)c(OC)cc1I`, for which the EC50 in the test with Cynomolgus monkey (Macaca fascicularis, Eye) was 2.72 nM; in test [3], 17.8 nM. In addition, the IC50 in test [1] was determined as 0.46 nM. Besides, the Emax in test [6] and in test [2] was 33% each time.
